Assay results taken from the RNAGym collection of RNA variant scans (doi:10.1126/science.aae0568).
Fewer inactive variants are shown than the library holds.

B1: tRNA (parent)
chain: GUUCCGUUGGCGUAAUGGUAACGCGUCUCCCUCCUAAGGAGAAGACUGCGGGUUCGAGUCCCGUACGGAACG

Variants of: B1
Test: yeast fitness relative to wild type (ratio to wild type); higher = fitter; tRNA-Arg(CCU), competitive growth, 37 C, YPD
Method in brief: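 The tRNA-Arg(CCU) gene variants were made by chemical synthesis with a 3% per-site mutation rate at 69 sites and inserted at the native genomic locus of Saccharomyces cerevisiae. After pooling, the strains were competed in YPD at 37°C for 24 hours in six parallel replicates. Gene amplicons from the start population and each end population were read by 100-nucleotide paired-end sequencing, and Darwinian fitness relative to wild type was taken from genotype frequency changes. Genotypes needed ≥ 100 starting reads, and estimates < 0.5 were set to 0.5.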

**Q.** For GUACCGUUGGCGUAAUGGUAACGCGUCUCCCUCCUCAGGAGAAGACUGCGCGUUCGAGUCCCGUACGGAACG [U3A A36C G51C], which yeast fitness is on record?
**A.** The yeast fitness was 0.534.

**Q.** Which yeast fitness does the source give for GUAACGUCGGCGUAAUGGUAACGCGUCUGCCUCCUACGGAGAAGACUGCGGGUUCGAGUCCCGUACGGCACG [U3A C4A U8C C29G A37C A69C] here?
**A.** Its yeast fitness is at most 0.5.

**Q.** Which yeast fitness does the source give for GUACCGUUGGCGUAAUGGUAACGCGUCUCCCUCCUAAGGAGAAGACUGCGGGUUCGAGUCCCGUCCGGAUCG [U3A A65C A70U] here?
**A.** The yeast fitness was 0.66.

**Q.** Which yeast fitness does the source give for GUAUCGUUGACGUAAUGGUAACGCGUCUCCCUGGUAAGGAGAAGACUGCGGGUUCGUGUCCCGUACGGAACG [U3A C4U G10A C33G C34G A57U] here?
**A.** The yeast fitness was at most 0.5.

**Q.** For GUACUGUUGGCGUAAUGGUAACGCGUCUCCCUCCUAAGGAGGAGACUGCGGCUUCGGGUCCCGUACGGAACG [U3A C5U A42G G52C A57G], which yeast fitness is on record?
**A.** The yeast fitness was at most 0.5.

**Q.** For GUAUCGUAGACGUAAUGGUAGCGCGUCUCCCUCCUAAGGAGAAGACUGCGGGAUCGAGUCCCGUCCGGAGCG [U3A C4U U8A G10A A21G U53A A65C A70G], which yeast fitness is on record?
**A.** The yeast fitness was at most 0.5.

**Q.** Which yeast fitness does the source give for GUACCGUUGGCGUAAUGGUAACGCGUCUCCCUCCUUAGGAGAGGACUGCGGCUUCGAGUCCCAUACUGACCG [U3A A36U A43G G52C G63A G67U A70C] here?
**A.** Its yeast fitness is 0.557.

**Q.** Which yeast fitness does the source give for GUACCGUUGGCGUCAUGGUAACGCGUCUCCCUCCUAAGGAGCAGACCGCGGGUUCGAGUCCCGUACGGAACG [U3A A14C A42C U47C] here?
**A.** Its yeast fitness is at most 0.5.

**Q.** With GUACACUUGGCGUAGAGGUAACGCGGCUCCCUCCUAACGAGAAGACUGCGGGUACGAGUCCCGUACGGAACG [U3A C5A G6C A15G U16A U26G G38C U54A] as the variant, how does the yeast fitness read?
**A.** Its yeast fitness is at most 0.5.

**Q.** For GUACCGUUGGCGUAAUGGUAGCCCGUCUCCCUCCUAAGGAGAAGACUGCGGGUUCGAGUCCCGUCCGGAACG [U3A A21G G23C A65C], which yeast fitness is on record?
**A.** Its yeast fitness is at most 0.5.

**Q.** Which yeast fitness does the source give for GUACCGUUGGCGUGAUGGUAACGCGUCUCCGUCCUAUGGAGAAGACUGCGGGUUCGAGUCCCGUUCGGAACG [U3A A14G C31G A37U A65U] here?
**A.** Its yeast fitness is at most 0.5.

**Q.** Which yeast fitness does the source give for GUACCGUUGGCGUAAUGGUUACGCGUCUCCCUCCUAAGGAGAAGACUGCGGGUUCGAGUCCCGUACUGAACG [U3A A20U G67U] here?
**A.** The yeast fitness was 0.598.

**Q.** Which yeast fitness does the source give for GUACCGUUGGAGUAAUGGUAACGCGUCUCCCUUCUAAGGAGAAGACUGCGGGUUCGACUCCCGUACGGAACG [U3A C11A C33U G58C] here?
**A.** Its yeast fitness is at most 0.5.

**Q.** With GUACCGUUGGCGUAAUGGUAACGCGUCUCCCUCCUACGGAGAAGACUGCGGGUUCGAGUCCUGUACGGAACG [U3A A37C C62U] as the variant, how does the yeast fitness read?
**A.** Its yeast fitness is 0.529.

**Q.** Which yeast fitness does the source give for GUACCGUUGGCGUGAUGGUAACGCGUCUCCCUCCUAAGGAGAAGACUGCGGGUUCGAAUCCCGUACGGAACG [U3A A14G G58A] here?
**A.** The yeast fitness was 0.883.

**Q.** Which yeast fitness does the source give for GUACUGUUGGCGUAAUGGUAACGCGUCUCCCUCCUAAGGAGAAGAAUGCGGGUUCGAGUCCCGUACGGAACG [U3A C5U C46A] here?
**A.** The yeast fitness was 0.724.

**Q.** With GUACGGUUGGCGUAAUGGUAUUGCGUCUCCCUCCUAAGGAAACGACUGCGCGUUCGAGUCCCGUAUUGAACG [U3A C5G A21U C22U G41A A43C G51C C66U G67U] as the variant, how does the yeast fitness read?
**A.** Its yeast fitness is at most 0.5.

**Q.** With GUACCGUUGGCGUAAUGGUACCGGGUCUCCCUCCUAAGGAGAAGACUGCGGGUUCGAGUCCCGUACGAAACG [U3A A21C C24G G68A] as the variant, how does the yeast fitness read?
**A.** The yeast fitness was at most 0.5.

**Q.** With GUACUGUUGGCGUAAUGGUAACGCGUCUCCCUCCUAUGGAGAAGACUGCGGGUUCGAGUCCCGUACGGAACG [U3A C5U A37U] as the variant, how does the yeast fitness read?
**A.** Its yeast fitness is at most 0.5.

**Q.** For GUACCGUUGGCGUAAUGGUAGCGCGUCUCCCUCCUAAGGAGAAGACUGCGGGUUCGAGUCCCGUACGGACCG [U3A A21G A70C], which yeast fitness is on record?
**A.** Its yeast fitness is 1.05.

**Q.** For GUAGCGUUGGCGUAAUGGUAACGCGUCUCCCUCCUAAGGAGAAGACUGCGGGUUCGAGUCCCGUACGAAACG [U3A C4G G68A], which yeast fitness is on record?
**A.** Its yeast fitness is at most 0.5.

**Q.** Which yeast fitness does the source give for GUACCGUUGGCGUAAUGGUAACGCGUCUCCCUCCUAAGGAGAAGUGUGCGGAUUCGAGUCCCGUACGGAACG [U3A A45U C46G G52A] here?
**A.** Its yeast fitness is 0.613.

**Q.** With GGUCCGUUGGCGUAAUGGUAACGCGGCUCUCUCCUAAGGAGAAGACUGCGGGUUCGAGGCCCGGACGAAACG [U2G U26G C30U U59G U64G G68A] as the variant, how does the yeast fitness read?
**A.** Its yeast fitness is at most 0.5.

**Q.** Which yeast fitness does the source give for GUACCGUUGGGGUAAUGGUAACGCGUCUCCCUCCUAAGGAGAAGACUGCGGGUUCGAGUCACGUACGGAACG [U3A C11G C61A] here?
**A.** Its yeast fitness is at most 0.5.

**Q.** Which yeast fitness does the source give for GUACCGUUGGCGUAAUGGUACCGGGUCUCCCUCCUAAGGAGAAGACUGCGGGUUCGAGUCCGGUACGGAACG [U3A A21C C24G C62G] here?
**A.** The yeast fitness was 0.599.

**Q.** Which yeast fitness does the source give for GUACAGUUGGCGUAAUGGUAACGCGUCUCGCUCCUAACGAGAAGACUGCGGGUUCGAGUCACGUACGGAACG [U3A C5A C30G G38C C61A] here?
**A.** The yeast fitness was 0.655.

**Q.** With GGUCCGUUGGCGUAAUGGUAACGCGUCUCCCUCCUAAGGAGAAGACGGCGGGUUCGAGUCCCGUACUGAACG [U2G U47G G67U] as the variant, how does the yeast fitness read?
**A.** The yeast fitness was at most 0.5.

**Q.** For GUACGGUUGGCGUAAUGGUAACGCGUCUCCCUCCAAAGGUGAAGAGUGCGGGAUCGAGUCCCGUACGGAACG [U3A C5G U35A A40U C46G U53A], which yeast fitness is on record?
**A.** Its yeast fitness is 0.583.

**Q.** Which yeast fitness does the source give for GUAUCGUUGGCGUAAUGGUAACGCCUCUCCCUCCUAAGGAGAAGACUGCGGGUUCGAGUCCCGUACGGCACG [U3A C4U G25C A69C] here?
**A.** Its yeast fitness is at most 0.5.

**Q.** For GUACCGUUGGCGUAAUGGUAACGCGUCUCCCUCCUUAGGAGAAGACUGCGGGUUCGGGUCCCCUACGGAACG [U3A A36U A57G G63C], which yeast fitness is on record?
**A.** Its yeast fitness is 0.681.

**Q.** With GUAGCGUAGGCGUAAUGGUAACGCGUCUCCCUCUUAAGGAGAAGACUGCGGGUUCGAGUCCCGUACGGAACG [U3A C4G U8A C34U] as the variant, how does the yeast fitness read?
**A.** Its yeast fitness is at most 0.5.

**Q.** Which yeast fitness does the source give for GGUCCGUUGGCGUAAUGGUAACGCGUCUCCCUCCUAAGGAGAAGACUGCGGGUCCGAGUCCCGUAUGGAACG [U2G U54C C66U] here?
**A.** The yeast fitness was at most 0.5.

**Q.** For GUAGCGUUGGCGUAAUGGUAACGCGUCUCCCUCCUAAGGAGAGGACUGCGGGUUCGAGUCCCGUACGGAACG [U3A C4G A43G], which yeast fitness is on record?
**A.** The yeast fitness was at most 0.5.

**Q.** Which yeast fitness does the source give for GUAUCGUUGGAGUAAUGGUAACGCGUCUCCCUCCUAAGGAGAAAACUGCGGGUUCGAGUCCCGUACGGAACG [U3A C4U C11A G44A] here?
**A.** The yeast fitness was at most 0.5.

**Q.** Which yeast fitness does the source give for GUAUCGUUGGCGUAAUGGUAACGCGUCUCCCUCCUAAGGAGACGACUGCAGGUUCGAGUCCCGUACGGAUCG [U3A C4U A43C G50A A70U] here?
**A.** Its yeast fitness is at most 0.5.

**Q.** With GUAUCGUUGGCGUAAUGGUAACGCGUCUCCAUCCUAAGGAGAAGACUGCGGGUUCGAGUCCCGUAGGCAACG [U3A C4U C31A C66G G68C] as the variant, how does the yeast fitness read?
**A.** The yeast fitness was at most 0.5.

**Q.** Which yeast fitness does the source give for GGUCCGUUGGCGUAAUGGUAACGCGUCUCCCUCCAAAGGAGAAGACUGCGGGUGCGAGUCCCGUACGGAACG [U2G U35A U54G] here?
**A.** The yeast fitness was at most 0.5.

**Q.** Which yeast fitness does the source give for GUACCGUUGGCGUAUUGGUACCGCGUCUCCCUCCUAAGCAGAGGACUGCGGGUCCGAGUCCCGUACGGAACG [U3A A15U A21C G39C A43G U54C] here?
**A.** The yeast fitness was at most 0.5.
